≈ marks a conversion by molar mass, not a printed value.
Assays:
[1] = test system: BXPC-3; assay: Antiproliferative activity against human BxPC3 cells after 24 hrs by MTT assay; format: functional, cell-based; conditions: BXPC-3, 24 h
[2] = test system: PC-3; assay: Antiproliferative activity against human PC3 cells after 24 hrs by MTT assay; format: functional, cell-based; conditions: PC-3, 24 h
[3] = test system: MCF7; assay: Antiproliferative activity against human MCF7 cells after 24 hrs by MTT assay; format: functional, cell-based; conditions: MCF7, 24 h
[4] = Solubility of the compound in water at pH 7.4 by HPLC method; format: physicochemical
Procedure, shortened: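 Aqueous solubility measured at pH 7.4, with samples quantified by HPLC.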

[5] = Half life in rat liver microsomes in presence of NADPH by HPLC method; format: ADME, microsome
Procedure, shortened: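 Compounds incubated with rat liver microsomes plus NADPH. Remaining compound quantified by HPLC at 0, 5, 10, 20, 30, 45, 60 and 90 min, and half-life calculated.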

[6] = test system: MCF7; assay: Induction of apoptosis in human MCF7 cells expressing VDR siRNA assessed as live cells at 1 uM after 24 hrs by Annexin-V-FITC/propidium iodide staining based flow cytometry (reference value: 98.35%); format: functional
[7] = test system: MCF7; assay: Cell cycle arrest in human MCF7 cells expressing VDR siRNA assessed as accumulation at G0/G1 phase at 1 uM after 24 hrs by propidium iodide staining based flow cytometry (reference value: 49.17%); format: functional
[8] = test system: MCF7; assay: Induction of apoptosis in human MCF7 cells expressing scrambled siRNA assessed as late apoptotic cells at 1 uM after 24 hrs by Annexin-V-FITC/propidium iodide staining based flow cytometry (reference value: 0.98%); format: functional
[9] = test system: MCF7; assay: Cell cycle arrest in human MCF7 cells expressing VDR siRNA assessed as accumulation at S phase at 1 uM after 24 hrs by propidium iodide staining based flow cytometry (reference value: 32%); format: functional
[10] = test system: MCF7; assay: Induction of apoptosis in human MCF7 cells expressing scrambled siRNA assessed as live cells at 1 uM after 24 hrs by Annexin-V-FITC/propidium iodide staining based flow cytometry (reference value: 97.93%); format: functional
[11] = test system: MCF7; assay: Induction of apoptosis in human MCF7 cells expressing VDR siRNA assessed as necrotic cells at 1 uM after 24 hrs by Annexin-V-FITC/propidium iodide staining based flow cytometry (reference value: 0.15%); format: functional
[12] = test system: MCF7; assay: Induction of apoptosis in human MCF7 cells expressing VDR siRNA assessed as early apoptotic cells at 1 uM after 24 hrs by Annexin-V-FITC/propidium iodide staining based flow cytometry (reference value: 0.49%); format: functional
[13] = test system: MCF7; assay: Induction of apoptosis in human MCF7 cells expressing scrambled siRNA assessed as necrotic cells at 1 uM after 24 hrs by Annexin-V-FITC/propidium iodide staining based flow cytometry (reference value: 0.16%); format: functional
[14] = test system: MCF7; assay: Induction of apoptosis in human MCF7 cells expressing scrambled siRNA assessed as early apoptotic cells at 1 uM after 24 hrs by Annexin-V-FITC/propidium iodide staining based flow cytometry (reference value: 0.93%); format: functional
[15] = test system: MCF7; assay: Cell cycle arrest in human MCF7 cells expressing VDR siRNA assessed as accumulation at G2/M phase at 1 uM after 24 hrs by propidium iodide staining based flow cytometry (reference value: 17.57%); format: functional
[16] = test system: MCF7; assay: Cell cycle arrest in human MCF7 cells expressing scrambled siRNA assessed as accumulation at G2/M phase at 1 uM after 24 hrs by propidium iodide staining based flow cytometry (reference value: 19.6%); format: functional
[17] = test system: MCF7; assay: Induction of apoptosis in human MCF7 cells expressing VDR siRNA assessed as late apoptotic cells at 1 uM after 24 hrs by Annexin-V-FITC/propidium iodide staining based flow cytometry (reference value: 1.01%); format: functional
[18] = test system: MCF7; assay: Cell cycle arrest in human MCF7 cells expressing scrambled siRNA assessed as accumulation at S phase at 1 uM after 24 hrs by propidium iodide staining based flow cytometry (reference value: 29.79%); format: functional
[19] = test system: MCF7; assay: Cell cycle arrest in human MCF7 cells expressing scrambled siRNA assessed as accumulation at G0/G1 phase at 1 uM after 24 hrs by propidium iodide staining based flow cytometry (reference value: 49.28%); format: functional

## CCn1c(C(=O)N[C@@H](C(=O)O)C(C)C)ccc1C(CC)(CC)c1ccc(OCS(=O)(=O)c2ccccc2)c(C)c1
[1]
  IC50: 13.9 µM
[2]
  IC50: 3.07 µM
[3]
  IC50: 44.7 µM

## CCN(CC)CCNC(=O)c1cc(C(CC)(CC)c2ccc(OCS(C)(=O)=O)c(C)c2)cn1CC
[1]
  IC50: 30.4 µM
[2]
  IC50: 36.6 µM
[3]
  IC50: 16.3 µM

## CCn1c(C(=O)NCCN)ccc1C(CC)(CC)c1ccc(OCS(=O)(=O)c2ccccc2)c(C)c1
[1]
  IC50: 6.43 µM
[4]
  solubility: 65 µg/mL (≈ 127 µM)
[2]
  IC50: 6.89 µM
[3]
  IC50: 6.47 µM
[5]
  half-life: 34.9 min

## CCn1c(C(=O)NCCC(=O)OC)ccc1C(CC)(CC)c1ccc(OCS(=O)(=O)c2ccccc2)c(C)c1
[1]
  IC50: > 50 µM
[2]
  IC50: 40.4 µM
[3]
  IC50: > 50 µM

## CCN(CC)CCNC(=O)c1ccc(C(CC)(CC)c2ccc(OCSc3ccccc3)c(C)c2)n1CC
[6]
  Activity: 97.03%
[7]
  Activity: 51.65%
[1]
  IC50: 5.67 µM
[8]
  Activity: 2.85%
[9]
  Activity: 30.12%
[10]
  Activity: 96.21%
[11]
  Activity: 0.47%
[12]
  Activity: 0.71%
[4]
  solubility: 25.6 µg/mL (≈ 47.8 µM)
[13]
  Activity: 0.35%
[14]
  Activity: 0.59%
[2]
  IC50: 2.23 µM
[3]
  IC50: 4.9 µM
[15]
  Activity: 17.07%
[16]
  Activity: 11.15%
[5]
  half-life: 53.7 min
[17]
  Activity: 1.78%
[18]
  Activity: 31.59%
[19]
  Activity: 55.65%

## CCn1c(C(=O)NCCO)ccc1C(CC)(CC)c1ccc(OCS(=O)(=O)c2ccccc2)c(C)c1
[1]
  IC50: 19.9 µM
[2]
  IC50: 17.7 µM
[3]
  IC50: 15.5 µM

## CCn1c(C(=O)N[C@@H](CO)CCO)ccc1C(CC)(CC)c1ccc(OCS(=O)(=O)c2ccccc2)c(C)c1
[1]
  IC50: > 50 µM
[2]
  IC50: 14.1 µM
[3]
  IC50: 27.4 µM

## CCn1c(C(=O)N[C@H](CO)C(C)C)ccc1C(CC)(CC)c1ccc(OCS(=O)(=O)c2ccccc2)c(C)c1
[1]
  IC50: 7.72 µM
[4]
  solubility: 27.8 µg/mL (≈ 50.1 µM)
[2]
  IC50: 7.3 µM
[3]
  IC50: 25.5 µM
[5]
  half-life: 46.3 min

## CCn1c(C(=O)NCCC(=O)O)ccc1C(CC)(CC)c1ccc(OCS(=O)(=O)c2ccccc2)c(C)c1
[1]
  IC50: > 50 µM
[2]
  IC50: 14.4 µM
[3]
  IC50: > 50 µM

## CCn1c(C(=O)N[C@@H](CC(=O)O)C(=O)O)ccc1C(CC)(CC)c1ccc(OCS(=O)(=O)c2ccccc2)c(C)c1
[1]
  IC50: > 50 µM
[2]
  IC50: > 50 µM
[3]
  IC50: > 50 µM

## CCn1c(C(=O)N[C@H](CO)CCO)ccc1C(CC)(CC)c1ccc(OCS(=O)(=O)c2ccccc2)c(C)c1
[1]
  IC50: 15.9 µM
[2]
  IC50: 12.1 µM
[3]
  IC50: 28.5 µM

## CCn1c(C(=O)N[C@H](CO)CCCO)ccc1C(CC)(CC)c1ccc(OCS(=O)(=O)c2ccccc2)c(C)c1
[1]
  IC50: > 50 µM
[2]
  IC50: 6.81 µM
[3]
  IC50: 31.4 µM

## CCn1c(C(=O)N[C@H](C)CO)ccc1C(CC)(CC)c1ccc(OCS(=O)(=O)c2ccccc2)c(C)c1
[1]
  IC50: 10 µM
[2]
  IC50: 7.79 µM
[3]
  IC50: 10.6 µM

## CCn1c(C(=O)N[C@@H](CC(=O)OC)C(=O)OC)ccc1C(CC)(CC)c1ccc(OCS(=O)(=O)c2ccccc2)c(C)c1
[1]
  IC50: > 50 µM
[2]
  IC50: 6.49 µM
[3]
  IC50: > 50 µM

## CCN(CC)CCNC(=O)c1ccc(C(CC)(CC)c2ccc(OCS(C)(=O)=O)c(C)c2)n1CC
[1]
  IC50: 33.7 µM
[2]
  IC50: 46.7 µM
[3]
  IC50: 14.7 µM

## CCn1c(C(=O)NCCCO)ccc1C(CC)(CC)c1ccc(OCS(=O)(=O)c2ccccc2)c(C)c1
[1]
  IC50: 26.6 µM
[2]
  IC50: 11.3 µM
[3]
  IC50: 42 µM

## CCn1c(C(=O)N[C@@H](CCC(=O)O)C(=O)O)ccc1C(CC)(CC)c1ccc(OCS(=O)(=O)c2ccccc2)c(C)c1
[1]
  IC50: > 50 µM
[2]
  IC50: > 50 µM
[3]
  IC50: > 50 µM

## CCn1c(C(=O)N[C@H](C)C(=O)O)ccc1C(CC)(CC)c1ccc(OCS(=O)(=O)c2ccccc2)c(C)c1
[1]
  IC50: 20.1 µM
[2]
  IC50: 20.1 µM
[3]
  IC50: > 50 µM
